Inconclusive results are not listed.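 The calls were made as follows, unless noted: active = RAM network inhibition above 8.4% in each of two replicates, 3 SD over the compound average; inconclusive = above 8.4% inhibition in only one replicate; inactive = 8.4% inhibition or less in each replicate.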
Assays:
[1] = S. cerevisiae growth inhibition in permissive medium (OD615), pilot counter-assay for S. cerevisiae lifespan shortening project, permissive growth control (AID 705;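 active = growth inhibition above 25% in both replicates, a cutoff set 3 SD above the mean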); conditions: OD615, 24 h, at 10 µM, stronger effect = higher value
Outline: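 System: S. cerevisiae with engineered DeaD lifespan system. Medium: SC raffinose/galactose permissive medium. Doses: single compound dose of 10 µM, 0.25% DMSO final. Schedule: 24 h exposure, 30 °C. Measured by: OD615 turbidity read. Read-out: growth inhibition.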

[2] = S. cerevisiae growth inhibition in restrictive medium, OD615, pilot screen, restrictive growth control, yeast lifespan reduction project (AID 706;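 active = growth inhibition above a set limit, 3 SD over mean compound inhibition, in both replicates, cut at about 43% in these data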;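 also: modified DeaD lifespan yeast strain shifted to restrictive glucose medium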); conditions: OD615, 48 h, at 10 µM, stronger effect = higher value
Outline: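 Assay system – genetically modified Saccharomyces cerevisiae, DeaD replicative lifespan assay strain · Medium – CSMM-D glucose medium · Doses – 10 µM compound, 0.25% DMSO · Times – 4 h pre-incubation, 48 h exposure at 30 °C · Signal – optical density at 615 nm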

[3] = doxorubicin toxicity protection in MRP-1 cells – H69AR cells, CellTiter-Glo, duplicate, MRP-1 activator project, pilot screen (AID 807;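 active = viability increase at or above a cutoff of the median across tested compounds plus 3 SD, cut at about 8.5% in these data, passing the limit was not always enough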;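 also: compound pretreatment 18-22 h then 72 h combined with doxorubicin; 0% = doxorubicin alone and 100% = vehicle without doxorubicin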); conditions: H69AR viability with doxorubicin, CellTiter-Glo luminescence; at 10 µM; stronger effect = higher value
[4] = viability of HCT116 without oncogenic beta-catenin – human colon tumor cells, pilot screen (AID 823;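 active = cell viability at or below a set limit in both duplicate runs, the limit being the all-compound median minus 4 SD, cut at about 23% in these data, passing the limit was not always enough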;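 also: 0% = wells killed by 20 µM Hyamine and 100% = untreated DMSO cell wells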); conditions: HCT116 beta-catenin knockout viability, CellTiter-Glo, 60 h; at 10 µM; stronger effect = lower value
[5] = viability of PTEN-null HCT116 cells – cell-based, HCT116 clonal line, CellTiter-Glo, pilot screen (AID 824;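 active = viability at or below 27.92% in each of two runs, the all-compound median minus 4 SD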;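 also: 0% = 20 µM Hyamine control and 100% = vehicle cell control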); conditions: HCT116 PTEN-deleted viability, 60 h, at 10 µM, stronger effect = lower value
[6] = RAM pathway blockade in budding yeast – dse1pr::URA3 reporter, 5-FOA selection, pilot screen (AID 869;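 active = inhibition over a set limit, the all-compound mean plus 3 SD, in both replicate runs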;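 also: 0% = DMSO wells with no growth and 100% = 10 µM 1-NA-PP1 with full growth; RAM network block rescues cells from 5-FOA so hits raise OD615 growth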); conditions: S. cerevisiae dse1pr::URA3 5-FOA growth, OD615, 2 d; at 10 µM; stronger effect = higher value; strain carries analog-sensitive mutant Cbk1 kinase
[7] = RAM signaling pathway blockade in yeast – S. cerevisiae, Pdr1DBD-CYC8 efflux-inhibited sensitized strain, primary screen (AID 1298);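 also: 0% = DMSO untreated cells without growth and 100% = 10 µM 1-NA-PP1 full growth; higher means more yeast growth rescued from 5-FOA killing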; conditions: S. cerevisiae cbk1-as DSE1-URA3 strain, 5-FOA growth OD615, 2 d; at 50 µM; stronger effect = higher value

Cn1c(=O)c2c(nc(CN3CCCCC3)n2Cc2c(F)cccc2Cl)n(C)c1=O
inactive: growth inhibition [1] -2.88% | growth inhibition [2] -10.9% | viability increase [3] -2.22% | viability [4] 102% | viability [5] 93.2% | inhibition [6] 3.12% | RAM network inhibition [7] 4.38%

CN(C)CCNC(=O)c1ccc(CS(=O)(=O)c2ccc(Br)cc2)o1
inactive: growth inhibition [1] 3.18% | growth inhibition [2] 4.8% | viability increase [3] -0.05% | viability [4] 103% | viability [5] 103% | inhibition [6] 0.565% | RAM network inhibition [7] 2.81%

COCCCNc1ncnc2nc[nH]c12
inactive: growth inhibition [1] 4.6% | growth inhibition [2] -1.01% | viability increase [3] 1.43% | viability [4] 104% | viability [5] 104% | inhibition [6] 0.885% | RAM network inhibition [7] 1.74%

CC(=O)c1ccc(OCC(O)CN2C(C)(C)CC(O)CC2(C)C)cc1 (configuration not stated)
inactive: growth inhibition [1] -16.9% | growth inhibition [2] -12.3% | viability increase [3] 1.37% | viability [4] 105% | viability [5] 96.8% | inhibition [6] 1.66% | RAM network inhibition [7] 7.12%

O=C(O)C1C2C=CC(C2)C1C(=O)NCc1ccc2c(c1)OCO2 (configuration not stated)
inactive: growth inhibition [1] -3.23% | growth inhibition [2] -1.14% | viability increase [3] -1.9% | viability [4] 94.6% | viability [5] 90.6% | inhibition [6] 2.08% | RAM network inhibition [7] 2.65%

O=C(COC(=O)c1ccc(S(=O)(=O)NCc2ccco2)cc1)Nc1ccccc1OC(F)F
inactive: growth inhibition [1] -8.88% | growth inhibition [2] -12.5% | viability increase [3] -2.64% | viability [4] 93.5% | viability [5] 93.7% | inhibition [6] 1.43% | RAM network inhibition [7] 7.18%

O=C(CCSc1ccccc1)Nc1nnc(-c2ccccc2)o1
inactive: growth inhibition [1] -0.38% | growth inhibition [2] 3.81% | viability increase [3] -3.73% | viability [4] 98.9% | viability [5] 103% | inhibition [6] 0.27% | RAM network inhibition [7] 2.5%

COC(=O)C(C(=O)OC)C(C(C)C)C(C(=O)OC)C(=O)OC
inactive: growth inhibition [1] -8.23% | growth inhibition [2] -9.04% | viability increase [3] -1.49% | viability [4] 101% | viability [5] 98.2% | inhibition [6] 1.07% | RAM network inhibition [7] 3.68%

CCc1ccccc1N1CC23C=CC(O2)C(C(=O)OCC(C)C)C3C1=O (configuration not stated)
inactive: growth inhibition [1] -14.3% | growth inhibition [2] -12.6% | viability increase [3] -0.48% | viability [4] 93.7% | viability [5] 89.6% | inhibition [6] 0.385% | RAM network inhibition [7] 0.42%

CCCCOC(=O)C(C)Oc1ccc(=O)n(-c2ccccc2)n1 (configuration not stated)
inactive: growth inhibition [1] -4.39% | growth inhibition [2] -6.44% | viability increase [3] -1.41% | viability [4] 98% | viability [5] 88.4% | inhibition [6] 1.26% | RAM network inhibition [7] 2.76%

O=C(NC1CCN(Cc2ccccc2)CC1)c1ccccc1F
inactive: growth inhibition [1] -3.78% | growth inhibition [2] -11.1% | viability increase [3] -1.39% | viability [4] 95% | viability [5] 98.9% | inhibition [6] 2.02% | RAM network inhibition [7] -0.41%

Cc1cccc(C2N(c3ccc(F)cc3)C(=O)C3CCCN32)c1 (configuration not stated)
inactive: growth inhibition [1] -1.45% | growth inhibition [2] -4.47% | viability increase [3] 0.04% | viability [4] 98.4% | viability [5] 94.8% | inhibition [6] 0.71% | RAM network inhibition [7] 3.46%

COc1ccc2c(c1)c(CCN1C(=O)c3ccccc3C1=O)cn2C(=O)c1ccco1
inactive: growth inhibition [1] -5.41% | growth inhibition [2] 0.45% | viability increase [3] -4.3% | viability [4] 85.7% | viability [5] 85.9% | inhibition [6] 2.02% | RAM network inhibition [7] 4.8%

COCCNC(=O)C1CCN(S(=O)(=O)c2ccccc2)CC1
inactive: growth inhibition [1] -2.1% | growth inhibition [2] -7.54% | viability increase [3] -1.38% | viability [4] 101% | viability [5] 93.7% | inhibition [6] -0.045% | RAM network inhibition [7] 2.93%

CN(Cc1ccccc1)c1nc2c(c(=O)n(C)c(=O)n2C)n1CCSc1ncccn1
inactive: growth inhibition [1] -11.7% | growth inhibition [2] -3.17% | viability increase [3] -2.71% | viability [4] 93.8% | viability [5] 87.1% | inhibition [6] 1.42% | RAM network inhibition [7] 3.63%

CCN(CC)S(=O)(=O)c1ccc(Cl)c(C(=O)NC)c1
inactive: growth inhibition [1] -15.4% | growth inhibition [2] -16.3% | viability increase [3] -0.22% | viability [4] 105% | viability [5] 96.4% | inhibition [6] 0.985% | RAM network inhibition [7] 3.63%

— PubChem BioAssay
